Data from ChEMBL document CHEMBL1125375, “Synthesis and structure-activity relationships of acyclic omega chain conjugated diene analogues of enisoprost” (1992).
The source made the active and inactive calls. No cut-off for these calls is given here.

Tests used:
Canis familiaris [1] = assay: Gastric antisecretory activity in food stimulated pavlov dogs by intrapouch administration; format: functional; settings: Canis lupus familiaris
Procedure, shortened: (§1)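 Adult female beagles (6–11 kg) with innervated Pavlov gastric pouches, food-deprived 14 h with water. After 30 min basal collection, prostaglandin in buffer-ethanol vehicle given into pouch via Thomas cannula; 30 min later pouch emptied and secretion stimulated by feeding canned dog food. Juice collected at 30-min intervals over 4 h; total acid output = volume × acidity. Percent reduction from control over 4 h.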

Rattus norvegicus = assay: Compound was evaluated for diarrheagenic side effects in adult male rats by intragastric administration; format: functional; settings: po
Procedure, shortened: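 Adult Charles River male rats, 210–230 g, individually housed, fasted 24 h with water ad libitum. Logarithmically graded prostaglandin doses given orally (N = 6–12). Diarrhea scored all-or-none for 8 h after dosing.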

[2] = Selectivity ratio was evaluated by the quotient of diarrheal ED50 value divided by antisecretory ED50 x 10 E-3; format: functional
Procedure, shortened: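 Quotient of diarrheal ED50 (male rats, oral graded doses, all-or-none diarrhea over 8 h) over antisecretory ED50 (Pavlov pouch beagles, intrapouch dosing, percent reduction of food-stimulated 4-h total acid output). Antisecretory ED50 from linear regression of dose-response, 3–6 doses and 2–4 dogs per dose.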

Canis familiaris [3] = assay: Gastric antisecretory activity in food stimulated pavlov dogs by intrapouch administration; Inactive at 3.0 ug/Kg; format: functional, organism-based; settings: Canis lupus familiaris; procedure, shortened: as §1

| SMILES | ED50 (Canis familiaris [1]) | ED50 (Rattus norvegicus) | Ratio [2] | ED50 (Canis familiaris [3]) |
| --- | --- | --- | --- | --- |
| C/C=C(C)/C=C/[C@](C)(O)C/C=C/[C@H]1[C@H](O)CC(=O)[C@@H]1CC/C=C\CCC(=O)OC | 0.003 µg/kg | 185 µg/kg | 62 | – |
| COC(=O)CC/C=C\CC[C@H]1C(=O)C[C@@H](O)[C@@H]1/C=C/C[C@@](C)(O)/C=C/C1=CCCC1 | 0.02 µg/kg | > 3160 µg/kg | > 158 | – |
| C=C/C=C/[C@](C)(O)C/C=C/[C@H]1[C@H](O)CC(=O)[C@@H]1CC/C=C\CCC(=O)OC | 0.007 µg/kg | 243 µg/kg | 35 | – |
| CCCCC(C)(O)C/C=C/[C@H]1[C@H](O)CC(=O)[C@@H]1CC/C=C\CCC(=O)OC (stereo not given in full) [ENISOPROST] | 0.023 µg/kg | 49 µg/kg | 2 | – |
| C/C=C/C=C/[C@](C)(O)C/C=C/[C@H]1[C@H](O)CC(=O)[C@@H]1CC/C=C\CCC(=O)OC | 0.03 µg/kg | 250 µg/kg | 8 | – |
| COC(=O)CC/C=C\CC[C@H]1C(=O)C[C@@H](O)[C@@H]1/C=C/C[C@@](C)(O)/C=C/C=C(C)C | 0.06 µg/kg | > 3160 µg/kg | > 53 | – |
| C=C/C(C)=C/[C@](C)(O)C/C=C/[C@H]1[C@H](O)CC(=O)[C@@H]1CC/C=C\CCC(=O)OC | 0.71 µg/kg | 1030 µg/kg | 1.4 | – |
| COC(=O)CC/C=C\CC[C@H]1C(=O)C[C@@H](O)[C@@H]1/C=C/C[C@@](C)(O)/C=C/C(C)=C(C)C | 0.06 µg/kg | > 3160 µg/kg | > 53 | – |
| C/C=C\C=C\[C@](C)(O)C/C=C/[C@H]1[C@H](O)CC(=O)[C@@H]1CC/C=C\CCC(=O)OC | 0.009 µg/kg | 306 µg/kg | 34 | – |
| C=C/C=C(\C)[C@](C)(O)C/C=C/[C@H]1[C@H](O)CC(=O)[C@@H]1CC/C=C\CCC(=O)OC | – | > 3160 µg/kg | – | inactive |
| C/C=C(C)\C=C\[C@](C)(O)C/C=C/[C@H]1[C@H](O)CC(=O)[C@@H]1CC/C=C\CCC(=O)OC | 0.016 µg/kg | 1230 µg/kg | 76 | – |
| C=C(C)/C=C/[C@](C)(O)C/C=C/[C@H]1[C@H](O)CC(=O)[C@@H]1CC/C=C\CCC(=O)OC | 0.002 µg/kg | 420 µg/kg | 210 | – |
